Activity calls are given as the source filed them. The rule behind the calls is not given here.
Columns and labels:
Oryza sativa = test: Inhibition of rice alpha-glucosidase at 1 mM using 10 mM p-nitrophenyl-alpha-D-glucopyranoside as substrate
Method in brief: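 Rice α-glucosidase (0.1 U cm−3) was preincubated with compound 1 h at 37 °C. Reaction used 10 mM p-nitrophenyl-α-D-glucopyranoside in 100 mM phosphate pH 6.8, 10 min at 37 °C, stopped with 0.1 M Na2CO3. p-Nitrophenol was read at 420 nm. NI means no 50% inhibition at 1 mM. Ki came from Lineweaver–Burk plots. Average of five assays.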

Splenocyte [1] = test: Immunostimulating activity in Swiss albino mouse Splenocytes assessed as decrease in ConA-induced IL-4 secretion at 5 uM by ELISA; format: functional
Splenocyte [2] = test: Immunostimulating activity in Swiss albino mouse Splenocytes assessed as ConA-induced cell proliferation > 5 uM after 72 hrs by MTT assay; format: functional, cell-based
[3] = Inhibition of aspergillus niger alpha-galactosidase using 10 mM p-nitrophenyl-alpha-D-galactopyranoside as substrate
Method in brief: (§1)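 Enzyme (0.1 U/cm3; A. niger α-galactosidase or bovine liver β-galactosidase) was preincubated with inhibitor for 1 h at 37 °C. Substrate was 10 mM p-nitrophenyl α- or β-D-galactopyranoside in 200 mM sodium acetate, reacted 10 min at 37 °C. The reaction was stopped with 200 mM borate pH 9.8 and released p-nitrophenol read at 420 nm. Ki came from Lineweaver–Burk plots; values are the average of five assays.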

Splenocyte [4] = test: Immunostimulating activity in Swiss albino mouse Splenocytes assessed as increase in ConA-induced IFN-gamma secretion at 5 uM by ELISA; format: functional, cell-based
Method in brief: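 Splenocyte supernatants (2 × 10^6 cells/well) were collected after 24 h stimulation with Con A 10 μM alone or with compound at 5 μM. Unstimulated cells served as control. IFN-γ was quantified by sandwich ELISA; mean ± SEM, n = 5.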

Beta-galactosidase = target: T1, Beta-galactosidase (Bos taurus, UniProt Q58D55); test: Inhibition of bovine liver beta-galactosidase using 10 mM p-nitrophenyl-beta-D-galactopyranoside as substrate; method in brief: as §1
T1 sequence (Q58D55 whole entry): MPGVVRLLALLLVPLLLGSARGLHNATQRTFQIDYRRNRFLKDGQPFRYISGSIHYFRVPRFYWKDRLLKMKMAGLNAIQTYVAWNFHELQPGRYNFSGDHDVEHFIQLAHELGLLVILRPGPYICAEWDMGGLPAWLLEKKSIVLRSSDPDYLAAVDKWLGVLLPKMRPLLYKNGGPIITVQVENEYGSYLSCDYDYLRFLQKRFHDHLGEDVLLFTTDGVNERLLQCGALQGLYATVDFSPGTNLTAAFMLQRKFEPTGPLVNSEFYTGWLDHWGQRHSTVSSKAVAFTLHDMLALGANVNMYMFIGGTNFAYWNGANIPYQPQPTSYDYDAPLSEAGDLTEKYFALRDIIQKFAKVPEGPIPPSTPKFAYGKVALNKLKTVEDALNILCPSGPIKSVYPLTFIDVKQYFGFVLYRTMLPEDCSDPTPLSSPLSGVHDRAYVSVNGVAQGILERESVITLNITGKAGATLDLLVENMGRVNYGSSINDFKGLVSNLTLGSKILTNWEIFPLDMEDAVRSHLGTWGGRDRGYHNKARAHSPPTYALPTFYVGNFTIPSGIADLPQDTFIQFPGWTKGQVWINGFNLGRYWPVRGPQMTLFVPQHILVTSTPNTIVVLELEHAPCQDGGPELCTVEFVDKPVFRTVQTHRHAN

[5] = target: T2, Alpha-mannosidase (Canavalia ensiformis) (UniProt C0HJB3); test: Inhibition of jack bean alpha-mannosidase at 1 mM using 10 mM p-nitrophenyl-alpha-D-mannopyranoside as substrate
T2 sequence (whole entry): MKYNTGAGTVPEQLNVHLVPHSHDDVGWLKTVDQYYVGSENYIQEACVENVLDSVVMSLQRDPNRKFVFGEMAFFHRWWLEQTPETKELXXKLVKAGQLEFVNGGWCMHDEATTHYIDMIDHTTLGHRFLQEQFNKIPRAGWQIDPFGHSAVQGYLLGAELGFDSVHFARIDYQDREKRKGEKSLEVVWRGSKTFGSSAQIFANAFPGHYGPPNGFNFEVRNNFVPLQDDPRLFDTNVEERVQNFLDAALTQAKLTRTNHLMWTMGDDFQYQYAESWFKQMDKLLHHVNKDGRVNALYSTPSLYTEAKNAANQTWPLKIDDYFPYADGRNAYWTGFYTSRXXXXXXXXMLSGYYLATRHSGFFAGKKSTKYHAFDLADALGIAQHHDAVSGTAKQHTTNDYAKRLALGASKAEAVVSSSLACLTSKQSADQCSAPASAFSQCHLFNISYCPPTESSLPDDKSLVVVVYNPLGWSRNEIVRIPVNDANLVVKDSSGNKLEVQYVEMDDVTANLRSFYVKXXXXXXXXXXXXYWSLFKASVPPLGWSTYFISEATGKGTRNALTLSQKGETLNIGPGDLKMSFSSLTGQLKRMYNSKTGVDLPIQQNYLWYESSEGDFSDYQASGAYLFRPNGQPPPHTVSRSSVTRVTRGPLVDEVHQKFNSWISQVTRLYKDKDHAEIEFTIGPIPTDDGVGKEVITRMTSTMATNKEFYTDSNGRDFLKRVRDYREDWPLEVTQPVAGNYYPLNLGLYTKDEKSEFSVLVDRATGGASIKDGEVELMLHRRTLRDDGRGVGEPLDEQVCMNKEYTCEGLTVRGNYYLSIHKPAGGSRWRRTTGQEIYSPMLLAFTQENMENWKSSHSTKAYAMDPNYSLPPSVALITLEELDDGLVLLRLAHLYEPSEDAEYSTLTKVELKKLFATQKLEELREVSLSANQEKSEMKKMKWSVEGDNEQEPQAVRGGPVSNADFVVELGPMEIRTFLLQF
Method in brief: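 Jack bean α-mannosidase (0.1 U/cm3) was preincubated with inhibitor for 1 h at 37 °C. Substrate was 10 mM p-nitrophenyl α-D-mannopyranoside in 100 mM citrate pH 4.5, reacted 10 min at 37 °C. The reaction was stopped with 200 mM borate pH 9.8 and absorbance read at 420 nm. Ki came from Lineweaver–Burk plots; average of five assays. NI means under 50% inhibition at 1 mM.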

Splenocyte [6] = test: Immunostimulating activity in Swiss albino mouse Splenocytes assessed as increase in ConA-induced cell proliferation upto 5 uM after 72 hrs by MTT assay; format: functional, cell-based
Method in brief: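 Splenocytes (2 × 10^6/well) from Swiss albino mice were treated with Con A (methods give final 10 μg/mL; results give 10 μM), alone or with compound at final 0.5, 1, 2.5 and 5 μM. Incubation was 72 h at 37 °C, 5% CO2, in RPMI with 10% FCS. Readout by MTT, expressed as % of Con A-treated cells (100%); mean ± SEM, n = 5.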

Splenocyte [7] = test: Immunostimulating activity in Swiss albino mouse Splenocytes assessed as increase in IL-6 secretion at 5 uM by ELISA in presence of 10 uM ConA relative to control; format: functional
Method in brief: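 Supernatants came from splenocytes (2 × 10^6/well) treated with Con A 10 μM plus compound at 5 μM. IL-6 was measured by ELISA: samples 2 h at 37 °C, biotinylated antibody 1 h, then streptavidin–HRP and substrate developed in the dark. Read at 550 nm with 450 nm correction and quantified from an IL-6 standard curve; mean ± SEM, n = 5.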

[8] = Cytotoxicity against Swiss albino mouse Splenocytes assessed as cell proliferation at 0.5 to 5 uM after 72 hrs by MTT assay; format: cell-based; conditions: splenocyte
Method in brief: (§2)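 Swiss albino mouse splenocytes (2 × 10^6 cells/well) were treated with Con A alone or with test samples at final 0.5, 1, 2.5 and 5 μM. Con A is given as final 10 μg/mL in methods and 10 μM in text. Cells were held 72 h at 37 °C, 5% CO2, in RPMI with 10% FCS, then read by MTT. Values are % of Con A-treated cells (100%), mean ± SEM, n = 5.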

[9] = Inhibition of bovine liver beta-glucosidase using 10 mM p-nitrophenyl-[…]-D-glucopyranoside as substrate; design: species or system Bos taurus
Aspergillus niger = test: Inhibition of aspergillus niger alpha-galactosidase at 1 mM using 10 mM p-nitrophenyl-alpha-D-galactopyranoside as substrate
Method in brief: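 Galactosidase (0.1 U cm−3) was preincubated with compound 1 h at 37 °C. Reaction used 10 mM p-nitrophenyl-α- or β-D-galactopyranoside in 200 mM sodium acetate, 10 min at 37 °C, stopped with 200 mM borate pH 9.8. Read at 420 nm. NI means no 50% inhibition at 1 mM. Five assays averaged.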

[10] = Inhibition of rice alpha-glucosidase using 10 mM p-nitrophenyl-alpha-D-glucopyranoside as substrate; design: species or system Oryza sativa
Method in brief: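 Rice α-glucosidase (0.1 U cm−3) was preincubated with compound 1 h at 37 °C. Reaction used 10 mM p-nitrophenyl-α-D-glucopyranoside in 100 mM phosphate pH 6.8, 10 min at 37 °C, stopped with 0.1 M Na2CO3. p-Nitrophenol was read at 420 nm. Ki came from Lineweaver–Burk plots. Average of five assays.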

Splenocyte [11] = test: Immunostimulating activity in Swiss albino mouse Splenocytes assessed as increase in ConA-induced IFN-gamma secretion at 2.5 uM by ELISA; format: functional, cell-based
Method in brief: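 IFN-γ was measured by ELISA in supernatants of splenocytes (2 × 10^6 cells/well). Cells were unstimulated, stimulated with Con A (10 μM), or given Con A plus compound (2.5 or 5 μM) for 24 h. Mean ± SEM, n = 5.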

Splenocyte [12] = test: Immunostimulating activity in Swiss albino mouse Splenocytes assessed as decrease in ConA-induced IL-4 secretion at 2.5 uM by ELISA; format: functional
Method in brief: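 Supernatants came from Con A-stimulated splenocytes (2 × 10^6 cells/well) with compound at 2.5 or 5 μM. They were spun 2000g for 5 min and stored at −70 °C. IL-4 was measured by ELISA: sample 2 h at 37 °C, then peroxidase conjugate 1 h, substrate developed in the dark. Absorbance was read at 550 nm with 450 nm correction and quantified from an IL-4 standard curve. n = 5.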

Splenocyte [13] = test: Immunostimulating activity in Swiss albino mouse Splenocytes assessed as increase in ConA-induced cell proliferation upto 2.5 uM after 72 hrs by MTT assay; format: functional, cell-based; method in brief: as §2
Alpha-mannosidase = target: T3, Alpha-mannosidase (Canavalia ensiformis, UniProt C0HJB3); test: Inhibition of jack bean alpha-mannosidase using 10 mM p-nitrophenyl-alpha-D-mannopyranoside as substrate
T3 sequence (C0HJB3 whole entry): T2 sequence (whole entry)
Method in brief: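 Jack bean α-mannosidase (0.1 U cm−3) was preincubated with compound 1 h at 37 °C. Reaction used 10 mM p-nitrophenyl-α-D-mannopyranoside in 100 mM citrate pH 4.5, 10 min at 37 °C, stopped with 200 mM borate pH 9.8. Read at 420 nm. IC50 and Ki were determined, Ki from Lineweaver–Burk double-reciprocal plots. Mean of five assays.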

Splenocyte [14] = test: Immunostimulating activity in Swiss albino mouse Splenocytes assessed as increase in IL-6 secretion at 2.5 uM by ELISA in presence of 10 uM ConA relative to control; format: functional
Method in brief: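 Splenocytes (2 × 10^6 cells/well) were stimulated with 10 μM Con A plus compound (2.5 or 5 μM). Supernatant IL-6 was measured by sandwich ELISA: sample 2 h at 37 °C, biotinylated antibody 1 h, streptavidin–HRP, then substrate in the dark. Absorbance was read at 550 nm with 450 nm correction against an IL-6 standard curve. Mean ± SEM, n = 5.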

Row | SMILES | IC50 (Alpha-mannosidase) | Ki (Alpha-mannosidase) | inhibition (Oryza sativa) | inhibition at 5 µM (Splenocyte [1]) | Activity (Splenocyte [2]) | IC50 [3] | Ki [3] | Activity (Splenocyte [4]) | IC50 (Beta-galactosidase) | Ki (Beta-galactosidase) | inhibition [5] | Activity (Splenocyte [6]) | fold change (FC) (Splenocyte [7]) | Activity [8] | IC50 [9] | Ki [9] | Activity (Splenocyte [11]) | inhibition at 2.5 µM (Splenocyte [12]) | Activity (Splenocyte [13]) | fold change (FC) (Splenocyte [14]) | further results
1 | OC[C@]12CCCN1C[C@H](O)[C@@H](O)[C@@H]2O | – | – | < 50% | 31% | inactive | 0.13 µM | 0.09 µM | Active | 3.6 µM | 1.5 µM | < 50% | Active | 4.1 | Non-toxic | 116 µM | 95 µM | – | – | – | – | –
2 | OC[C@@]12CCCN1C[C@H](O)[C@@H](O)[C@@H]2O | – | – | < 50% | 34% | inactive | 0.24 µM | 0.54 µM | Active | 2.3 µM | 1 µM | < 50% | Active | 4.4 | Non-toxic | 202 µM | 102 µM | – | – | – | – | –
3 | OCCN1C[C@H](O)[C@@H](O)[C@H](O)[C@H]1CO [MIGLITOL] | – | – | – | – | – | – | – | – | 200 µM | 100 µM | < 50% | – | – | – | 342 µM | 32 µM | – | – | – | – | inhibition (Aspergillus niger): < 50%; IC50 [10]: 0.1 µM; Ki [10]: 0.06 µM
4 | OC[C@@]12CCCN1C[C@@H](O)[C@@H](O)[C@@H]2O | – | – | < 50% | 31% | inactive | 0.63 µM | 0.44 µM | Active | 1.2 µM | 0.5 µM | < 50% | Active | 3.7 | Non-toxic | 156 µM | 86 µM | – | – | – | – | –

More lines, main results first:

Row | IC50 (Alpha-mannosidase) | Ki (Alpha-mannosidase) | SMILES | inhibition (Oryza sativa) | inhibition at 5 µM (Splenocyte [1]) | Activity (Splenocyte [2]) | IC50 [3] | Ki [3] | Activity (Splenocyte [4]) | IC50 (Beta-galactosidase) | Ki (Beta-galactosidase) | inhibition [5] | Activity (Splenocyte [6]) | fold change (FC) (Splenocyte [7]) | Activity [8] | IC50 [9] | Ki [9] | Activity (Splenocyte [11]) | inhibition at 2.5 µM (Splenocyte [12]) | Activity (Splenocyte [13]) | fold change (FC) (Splenocyte [14]) | further results
5 | 1.3 µM | 0.9 µM | O=C1CC[C@@]2(CO)[C@@H](O)[C@H](O)[C@H](O)CN12 | < 50% | – | inactive | 630 µM | 68 µM | – | 7.2 µM | 3.1 µM | – | – | – | Non-toxic | 46 µM | 24 µM | Active | 34% | Active | 8.2 | –
6 | 0.075 µM | 0.043 µM | O=C1CC[C@@]2(CO)[C@@H](O)[C@H](O)[C@@H](O)CN12 | < 50% | – | inactive | 130 µM | 14 µM | – | 5.6 µM | 2.4 µM | – | – | – | Non-toxic | 39 µM | 19 µM | Active | 47% | Active | 9 | –
